Measured values as given in ChEMBL document CHEMBL1145889, “Potent and selective inhibitors of platelet-derived growth factor receptor phosphorylation. 3. Replacement of quinazoline moiety and improvement of metabolic polymorphism of 4-[4-(N-substituted (thio)carbamoyl)-1-piperazinyl]-6,7-dimethoxyquinazoline derivatives” (J Med Chem, 2003).

Columns and labels:
Type in all cases: ADME, organism-based
[1] = Pharmacokinetic parameter (AUC) was determined after administering 1 mg/kg of compound intravenously in rat no.4 belonging to phenotype PM (poor metabolizer); design: dose 1 mg/kg, route intravenous; conditions: in vivo, iv
Summary of the method: (§1)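 Male Sprague–Dawley rats (nos. 1–4) were dosed intravenously at 1 mg/kg. Plasma drug concentration was measured by HPLC. Parameters were derived by model-independent analysis. Rats were classed as extensive or poor metabolizers from their plasma profiles.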

[2] = Volume of distribution at steady state was determined after administering 1 mg/kg of compound intravenously in rat no.4 belonging to phenotype PM (poor metabolizer); design: dose 1 mg/kg, route intravenous; conditions: in vivo, iv, read-out: Vdss; summary of the method: as §1
[3] = Mean residence time of intravenously administered compound (1 mg/kg) in rat no.2 belonging to phenotype EM (extensive metabolizer); conditions: in vivo, iv; summary of the method: as §1
[4] = Mean residence time of intravenously administered compound (1 mg/kg) in rat no.3 belonging to phenotype EM (extensive metabolizer); conditions: in vivo, iv; summary of the method: as §1
[5] = Plasma clearance was determined after administering 1 mg/kg of compound intravenously in rat no.2 belonging to phenotype EM (extensive metabolizer); design: dose 1 mg/kg, route intravenous; conditions: iv; summary of the method: as §1
[6] = Pharmacokinetic parameter (AUC) was determined after administering 30 mg/kg of compound orally in rat no.7 belonging to phenotype PM (poor metabolizer); design: dose 30 mg/kg, route oral; conditions: in vivo, po
Summary of the method: (§2)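 Male Sprague–Dawley rats (nos. 5–7) were given 30 mg/kg orally. Plasma concentration was determined by HPLC. Tmax, T1/2, MRT, Cmax and AUC came from model-independent analysis. Extensive and poor metabolizers were assigned from the concentration–time profiles.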

[7] = Half-life period of intravenously administered compound (1 mg/kg) in rat no.3 belonging to phenotype EM (extensive metabolizer); conditions: in vivo, iv, read-out: T1/2 beta (converted); summary of the method: as §1
[8] = Half-life period of orally administered compound (30 mg/kg) in rat no.7 belonging to phenotype PM (poor metabolizer); conditions: in vivo, po; summary of the method: as §2
[9] = Volume of distribution at steady state was determined after administering 1 mg/kg of compound intravenously in rat no.1 belonging to phenotype EM (extensive metabolizer); design: dose 1 mg/kg, route intravenous; conditions: in vivo, iv, read-out: Vdss; summary of the method: as §1
[10] = Half-life period of orally administered compound (30 mg/kg) in rat no.5 belonging to phenotype PM (poor metabolizer); conditions: in vivo, po; summary of the method: as §2
[11] = Pharmacokinetic parameter (AUC) was determined after administering 1 mg/kg of compound intravenously in rat no.1 belonging to phenotype EM (extensive metabolizer); design: dose 1 mg/kg, route intravenous; conditions: in vivo, iv; summary of the method: as §1
[12] = Plasma clearance was determined after administering 1 mg/kg of compound intravenously in rat no.3 belonging to phenotype EM (extensive metabolizer); design: dose 1 mg/kg, route intravenous; conditions: iv; summary of the method: as §1
[13] = Half-life period of orally administered compound (30 mg/kg) in rat no.6 belonging to phenotype EM (extensive metabolizer); conditions: in vivo, po; summary of the method: as §2
[14] = Maximum plasma concentration was determined after administering 30 mg/kg of compound orally in rat no.5 belonging to phenotype PM (poor metabolizer); design: dose 30 mg/kg, route oral; conditions: po; summary of the method: as §2
[15] = Half-life period of intravenously administered compound (1 mg/kg) in rat no.4 belonging to phenotype PM (poor metabolizer); conditions: in vivo, iv, read-out: T1/2 beta (converted); summary of the method: as §1
[16] = Maximum time of retention of orally administered compound (30 mg/kg) in rat no.6 belonging to phenotype EM (extensive metabolizer); conditions: in vivo, po; summary of the method: as §2
[17] = Volume of distribution at steady state was determined after administering 1 mg/kg of compound intravenously in rat no.3 belonging to phenotype EM (extensive metabolizer); design: dose 1 mg/kg, route intravenous; conditions: in vivo, iv, read-out: Vdss; summary of the method: as §1
[18] = Maximum time of retention of orally administered compound (30 mg/kg) in rat no.7 belonging to phenotype PM (poor metabolizer); conditions: in vivo, po; summary of the method: as §2
[19] = Maximum plasma concentration was determined after administering 30 mg/kg of compound orally n rat no.7 belonging to phenotype PM (poor metabolizer); design: dose 30 mg/kg, route oral; conditions: po; summary of the method: as §2
[20] = Pharmacokinetic parameter (AUC) was determined after administering 30 mg/kg of compound orally in rat no.5 belonging to phenotype PM (poor metabolizer); design: dose 30 mg/kg, route oral; conditions: in vivo, po; summary of the method: as §2
[21] = Mean residence time of intravenously administered compound (1 mg/kg) in rat no.4 belonging to phenotype PM (poor metabolizer); conditions: in vivo, iv; summary of the method: as §1
[22] = Pharmacokinetic parameter (AUC) was determined after administering 1 mg/kg of compound intravenously in rat no.3 belonging to phenotype EM (extensive metabolizer); design: dose 1 mg/kg, route intravenous; conditions: in vivo, iv; summary of the method: as §1
[23] = Mean residence time after oral administration of 30 mg/kg of compound in rat no.5 belonging to phenotype PM (poor metabolizer); design: dose 30 mg/kg, route oral; conditions: in vivo; summary of the method: as §2
[24] = Maximum time of retention of orally administered compound (30 mg/kg) in rat no.5 belonging to phenotype PM (poor metabolizer); conditions: in vivo, po; summary of the method: as §2
[25] = Maximum plasma concentration was determined after administering 30 mg/kg of compound orally in rat no.6 belonging to phenotype EM (extensive metabolizer); design: dose 30 mg/kg, route oral; conditions: po; summary of the method: as §2
[26] = Plasma clearance was determined after administering 1 mg/kg of compound intravenously in rat no.1 belonging to phenotype EM (extensive metabolizer); design: dose 1 mg/kg, route intravenous; conditions: iv; summary of the method: as §1
[27] = Plasma clearance was determined after administering 1 mg/kg of compound intravenously in rat no.4 belonging to phenotype PM (poor metabolizer); design: dose 1 mg/kg, route intravenous; conditions: iv; summary of the method: as §1
[28] = Mean residence time of intravenously administered compound (1 mg/kg) in rat no.1 belonging to phenotype EM (extensive metabolizer); conditions: in vivo, iv; summary of the method: as §1
[29] = Half-life period of intravenously administered compound (1 mg/kg) in rat no.2 belonging to phenotype EM (extensive metabolizer); conditions: in vivo, iv, read-out: T1/2 beta (converted); summary of the method: as §1
[30] = Half-life period of intravenously administered compound (1 mg/kg) in rat no.1 belonging to phenotype EM (extensive metabolizer); conditions: in vivo, iv, read-out: T1/2 beta (converted); summary of the method: as §1
[31] = Volume of distribution at steady state was determined after administering 1 mg/kg of compound intravenously in rat no.2 belonging to phenotype EM (extensive metabolizer); design: dose 1 mg/kg, route intravenous; conditions: in vivo, iv, read-out: Vdss; summary of the method: as §1
[32] = Mean residence time after oral administration of 30 mg/kg of compound in rat no.6 belonging to phenotype EM (extensive metabolizer); design: dose 30 mg/kg, route oral; conditions: in vivo; summary of the method: as §2
[33] = Pharmacokinetic parameter (AUC) was determined after administering 30 mg/kg of compound orally in rat no.6 belonging to phenotype EM (extensive metabolizer); design: dose 30 mg/kg, route oral; conditions: in vivo, po; summary of the method: as §2
[34] = Mean residence time after oral administration of 30 mg/kg of compound in rat no.7 belonging to phenotype PM (poor metabolizer); design: dose 30 mg/kg, route oral; conditions: in vivo; summary of the method: as §2

COc1cc2ncnc(N3CCN(C(=O)Nc4ccc(C#N)cc4)CC3)c2cc1OC showed an AUC [1] of 23.6 µg·h/mL, a Vd [2] of 0.18 L/kg and an MRT [3] of 0.39 h. The MRT [4] was 0.35 h, the clearance [5] was 0.404 L/h/kg and the AUC [6] was 455 µg·h/mL. The half-life [7] was 0.39 h, the half-life [8] was 3.4 h and the Vd [9] was 0.22 L/kg. It also gave a half-life [10] of 5.25 h, an AUC [11] of 2.87 µg·h/mL and a clearance [12] of 0.413 L/h/kg. For the same compound, the half-life [13] was 2.54 h, the Cmax [14] was 50.7 µg/mL and the half-life [15] was 3.1 h. For the same compound, the Tmax [16] was 2 h, the Vd [17] was 0.15 L/kg and the Tmax [18] was 2 h. The Cmax [19] was 35.2 µg/mL, the AUC [20] was 815 µg·h/mL and the MRT [21] was 4.2 h. It also gave an AUC [22] of 2.42 µg·h/mL, an MRT [23] of 8.56 h and a Tmax [24] of 8 h. For the same compound, the Cmax [25] was 5.22 µg/mL, the clearance [26] was 0.349 L/h/kg and the clearance [27] was 0.0424 L/h/kg. For the same compound, the MRT [28] was 0.65 h, the half-life [29] was 0.45 h and the half-life [30] was 0.97 h. The Vd [31] was 0.16 L/kg, the MRT [32] was 3.92 h and the AUC [33] was 26.3 µg·h/mL. It also gave an MRT [34] of 6.36 h.
